{"data": "Experimental data collected from several papers", "effect on": "cell growth or viability", "note": "Compare with care: the assays were run in different laboratories."}
{"SMILES": "CC(C)(C)c1cc(NC(=O)Nc2ccc(-c3cn4c(n3)sc3cc(OCCN5CCOCC5)ccc34)cc2)no1", "cell line": "NOMO-1", "time": "72 h", "quantity": "GI50", "value": "> 10000 nM"}
{"SMILES": "O=C(Nc1ccc(Cl)cc1)Nc1ccc(-c2cn(Cc3cccc(Cl)c3)nn2)cc1", "cell line": "MCF7", "method": "CCK-8", "concentration": "50 µM", "time": "72 h", "quantity": "viability", "value": "98.2%"}
{"SMILES": "COc1ccc(NC(=O)Nc2ccc(-c3cn(Cc4ccc(Br)cc4)nn3)cc2)cc1", "cell line": "MCF7", "method": "CCK-8", "concentration": "50 µM", "time": "48 h", "quantity": "viability", "value": "98.4%"}
{"SMILES": "CN(C)CCNC(=O)c1ccc(-c2nc3ccc4[nH]ncc4c3c3c2CCCC3)c(F)c1", "cell line": "NOMO-1", "time": "72 h", "quantity": "GI50", "value": "3080 nM"}
{"SMILES": "COc1ccc2/c(=N/c3ccccc3NC(=O)[C@@H](N)CO)cc(-c3ccc4c(c3)OCCO4)oc2c1", "cell line": "MCF7", "method": "CCK-8", "concentration": "1 µM", "quantity": "inhibition", "value": "8.55%"}
{"SMILES": "O=C(C[C@@H](C(F)F)n1ccc(F)n1)N1CCC(O)(Cn2cnc3c(cnn3-c3ccc(F)cc3)c2=O)CC1", "cell line": "CAPAN-1", "method": "SRB", "concentration": "27.43 nM", "time": "5 days", "quantity": "viability", "value": "66.3%"}
{"SMILES": "COc1ccc(NC(=O)Nc2ccc(-c3cn(Cc4ccc(C)cc4)nn3)cc2)cc1", "cell line": "MCF7", "method": "CCK-8", "concentration": "50 µM", "time": "48 h", "quantity": "viability", "value": "81.1%"}
{"SMILES": "O=C(NCc1cn(Cc2ccc(Br)cc2)nn1)Nc1ccc(Cl)cc1", "cell line": "MCF7", "method": "CCK-8", "concentration": "50 µM", "time": "72 h", "quantity": "viability", "value": "91.2%"}
{"SMILES": "O=C(Nc1ccc(Cl)cc1)Nc1cccc(-c2cn(Cc3cccc(Br)c3)nn2)c1", "cell line": "MCF7", "method": "CCK-8", "concentration": "50 µM", "time": "72 h", "quantity": "viability", "value": "72.8%"}
{"SMILES": "O=C(Nc1ccccc1/N=c1\\cc(-c2ccc3c(c2)OCO3)oc2ccccc12)N1CCOCC1", "cell line": "MCF7", "method": "CCK-8", "concentration": "1 µM", "quantity": "inhibition", "value": "12.9%"}
{"SMILES": "O=C(Nc1ccc(Cl)cc1)Nc1ccc(-c2cn(Cc3ccc(Cl)cc3)nn2)cc1", "cell line": "MCF7", "method": "CCK-8", "concentration": "50 µM", "time": "72 h", "quantity": "viability", "value": "98%"}
{"SMILES": "NC(=O)C1CCCN1C(=O)Nc1ccccc1/N=c1\\cc(-c2ccc3c(c2)OCCO3)oc2cc(F)ccc12 (centres unmarked)", "cell line": "MCF7", "method": "CCK-8", "concentration": "1 µM", "quantity": "inhibition", "value": "7.19%"}
{"SMILES": "Cc1n[nH]c2ccc3nc(-c4ccc(C(=O)NCCN(C)C)cc4F)c4c(c3c12)CCCC4", "cell line": "NOMO-1", "time": "72 h", "quantity": "GI50", "value": "292 nM"}
{"SMILES": "CC(C)(C)[C@H](N)C(=O)Nc1ccccc1/N=c1\\cc(-c2ccc3c(c2)OCO3)oc2ccccc12", "cell line": "MCF7", "method": "CCK-8", "concentration": "1 µM", "quantity": "inhibition", "value": "21.3%"}
{"SMILES": "COc1ccc(NC(=O)Nc2ccc(-c3cn(Cc4ccc(Cl)cc4)nn3)cc2)cc1", "cell line": "MCF7", "method": "CCK-8", "concentration": "50 µM", "time": "72 h", "quantity": "viability", "value": "99%"}
{"SMILES": "NCC(=O)Nc1ccccc1/N=c1\\cc(-c2ccc3c(c2)OCCO3)oc2ccccc12", "cell line": "MCF7", "method": "CCK-8", "concentration": "1 µM", "quantity": "inhibition", "value": "-1.21%"}
{"SMILES": "CN(C)CCNC(=O)c1ccc(-c2nc3ccc4[nH]ncc4c3c3c2CCCC3)cc1", "cell line": "NOMO-1", "time": "72 h", "quantity": "GI50", "value": "568 nM"}
{"SMILES": "Cc1ccccc1Cn1cc(-c2cccc(NC(=O)Nc3ccc(F)cc3)c2)nn1", "cell line": "MCF7", "method": "CCK-8", "concentration": "50 µM", "time": "72 h", "quantity": "viability", "value": "58.8%"}
{"SMILES": "NCCC(=O)Nc1ccccc1/N=c1\\cc(-c2ccc3c(c2)OCCO3)oc2cc(F)ccc12", "cell line": "MCF7", "method": "CCK-8", "concentration": "1 µM", "quantity": "inhibition", "value": "-1.71%"}
{"SMILES": "CN(C)CCNC(=O)c1ccc(-c2nc3ccc4[nH]ncc4c3c3c2CCCCC3)cc1", "cell line": "NOMO-1", "time": "72 h", "quantity": "GI50", "value": "2270 nM"}
